Tests used:
[1] = Metabolic stability in human liver microsomes assessed as half life; type: ADME, Microsome; conditions: time 2 min
[2] = Metabolic stability in rat liver microsomes assessed as half life; type: ADME, Microsome; conditions: time 2 min
[3] = Oral bioavailability in rat measured at 5 mg/kg up to 24 hrs; type: ADME, organism-based; conditions: in vivo
Procedure, shortened: (§1)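 Rats dosed 5 mg/kg PO and 1 mg/kg IV; each value is the mean of 3 rats unless otherwise noted (some n = 2). Vehicle PEG 300/ethanol/Tween 80 (89:10:1 v/v), or PEG 300/ethanol/0.1 N NaOH/Tween 80 (84.5:10:5:0.5 v/v). F, tmax, Cmax and CL come from a full 24 h PK screen. AUCtotal is derived from the full 24 h run plus a 6 h PK screen.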

[4] = Tmax in rat at 5 mg/kg, po measured after 24 hrs; type: ADME, organism-based; conditions: in vivo; procedure, shortened: as §1
[5] = test system: Human immunodeficiency virus 1; test: Antiviral activity against wild type HIV-1 NL4-3 harbouring Gag AV370 mutant infected in MT-2 cells assessed as inhibition of viral replication in presence of 10% of fetal bovine serum by luciferase reporter gene based multicycle replication assay; type: functional, organism-based; conditions: Human immunodeficiency virus 1, NL4-3, MT2
Procedure, shortened: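 Multiple-cycle replication assay in MT-2 cells using NL4-3-derived virus carrying a Renilla luciferase reporter (NLRepRlucP373S) as the growth marker. V370A and ΔV370 viruses are identical to WT except for that single substitution or deletion at position 370.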

[6] = test system: Human immunodeficiency virus 1; test: Antiviral activity against wild type HIV-1 NL4-3 infected in MT-2 cells assessed as inhibition of viral replication in presence of 10% of fetal bovine serum by luciferase reporter gene based multicycle replication assay; type: functional, organism-based; conditions: Human immunodeficiency virus 1, NL4-3, MT2
[7] = Cytotoxicity against human MT2 cells; type: cell-based
[8] = test system: Human immunodeficiency virus 1; test: Antiviral activity against wild type HIV-1 NL4-3 harbouring Gag […]/V370A mutant infected in MT-2 cells assessed as inhibition of viral replication in presence of 10% of fetal bovine serum by luciferase reporter gene based multicycle replication assay; type: functional, organism-based; conditions: Human immunodeficiency virus 1, NL4-3, MT2
[9] = test system: Human immunodeficiency virus 1; test: Antiviral activity against wild type HIV-1 NL4-3 harbouring Gag A364V mutant infected in MT-2 cells assessed as inhibition of viral replication in presence of 10% of fetal bovine serum by luciferase reporter gene based multicycle replication assay; type: functional, organism-based; conditions: Human immunodeficiency virus 1, NL4-3, MT2
[10] = test system: Human immunodeficiency virus 1; test: Antiviral activity against wild type HIV-1 NL4-3 infected in MT-2 cells assessed as inhibition of viral replication in presence of 40% human serum and 27 mg/ml human serum albumin by luciferase reporter gene based multicycle replication assay; type: functional, organism-based; conditions: Human immunodeficiency virus 1, NL4-3, MT2
[11] = test system: Human immunodeficiency virus 1; test: Antiviral activity against wild type HIV-1 NL4-3 harbouring Gag AV370/T371A mutant infected in MT-2 cells assessed as inhibition of viral replication in presence of 10% of fetal bovine serum by luciferase reporter gene based multicycle replication assay; type: functional, organism-based; conditions: Human immunodeficiency virus 1, NL4-3, MT2
[12] = test system: Human immunodeficiency virus 1; test: Antiviral activity against wild type HIV-1 NL4-3 harbouring Gag V370A mutant infected in MT-2 cells assessed as inhibition of viral replication in presence of 10% of fetal bovine serum by luciferase reporter gene based multicycle replication assay; type: functional, organism-based; conditions: Human immunodeficiency virus 1, NL4-3, MT2
[13] = AUCtotal in rat at 5 mg/kg, po measured after 24 hrs; type: ADME, organism-based; set-up: route oral, dose 5 mg/kg, time 24 hrs; conditions: in vivo; procedure, shortened: as §1
[14] = Cmax in rat at 5 mg/kg, po measured after 24 hrs; type: ADME, organism-based; set-up: route oral, dose 5 mg/kg, time 24 hrs; conditions: in vivo; procedure, shortened: as §1
[15] = Clearance in rat at 1 mg/kg, iv measured after 24 hrs; type: ADME, organism-based; conditions: in vivo; procedure, shortened: as §1
[16] = Volume of distribution at steady state in rat at 1 mg/kg, iv; type: ADME, organism-based; conditions: in vivo, read-out: Vdss
[17] = AUC (0 to 24) in rat at 5 mg/kg, po measured after 24 hrs; type: ADME, organism-based; set-up: route oral, time 24 hrs, dose 5 mg/kg; conditions: in vivo
Procedure, shortened: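 Rats dosed orally at 5 mg/kg (IV arm 1 mg/kg). Vehicle was PEG 300/ethanol/Tween 80 (89:10:1 v/v) or PEG 300/ethanol/0.1 N NaOH/Tween 80 (84.5:10:5:0.5 v/v). Values are the mean of 3 rats unless noted (some n = 2), from a full 24 h PK run; AUC_total also drew on a 6 h PK screen.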

SMILES	EC50 [5] [nM]	EC50 [6] [nM]	CC50 [7] [nM]	EC50 [8] [nM]	EC50 [10] [nM]	EC50 [12] [nM]	also measured
C=C(C)[C@@H]1CC[C@]2(C(=O)O)CC[C@]3(C)[C@H](CC[C@@H]4[C@@]5(C)CC[C@H](OC(=O)CC(C)(C)C(=O)O)C(C)(C)[C@@H]5CC[C@]43C)[C@@H]12 [BEVIRIMAT]	–	–	–	–	–	–	half-life [1]: > 2 h; half-life [2]: 0.492 h; F ([3]; 5 mg/kg, 24 h): 54%; Tmax [4]: 1.8 h
C=C(C)[C@@H]1CC[C@]2(NCCN3CCS(=O)(=O)CC3)CC[C@]3(C)[C@H](CC[C@@H]4[C@@]5(C)CC=C(CCC(C)(C)CC(=O)O)C(C)(C)[C@@H]5CC[C@]43C)[C@@H]12	2.3	1.3	12300	1.6	6.8	–	EC50 [9]: 1290 nM
C=C(C)[C@@H]1CC[C@]2(NCCN3CCS(=O)(=O)CC3)CC[C@]3(C)[C@H](CC[C@@H]4[C@@]5(C)CC=C(CCCC(C(=O)O)C(=O)O)C(C)(C)[C@@H]5CC[C@]43C)[C@@H]12	–	306	> 30000	–	–	–	EC50 [11]: 555 nM
C=C(C)[C@@H]1CC[C@]2(NCCN3CCS(=O)(=O)CC3)CC[C@]3(C)[C@H](CC[C@@H]4[C@@]5(C)CC=C(C6=CCC(C(=O)O)CC6)C(C)(C)[C@@H]5CC[C@]43C)[C@@H]12 (stereo partly drawn)	2.1	0.6	9600	–	8.9	0.8	–
C=C(C)[C@@H]1CC[C@]2(NCCN3CCS(=O)(=O)CC3)CC[C@]3(C)[C@H](CC[C@@H]4[C@@]5(C)CC=C(C6=CC7(C6)CC(C(=O)O)(C(=O)O)C7)C(C)(C)[C@@H]5CC[C@]43C)[C@@H]12	61.1	13	> 30000	–	–	28.8	–
C=C(C)[C@@H]1CC[C@]2(NCCN3CCS(=O)(=O)CC3)CC[C@]3(C)[C@H](CC[C@@H]4[C@@]5(C)CC=C(C6=CC7(C6)CC(C(=O)O)C7)C(C)(C)[C@@H]5CC[C@]43C)[C@@H]12 (stereo partly drawn)	5.9	1.5	11900	49	7	1.6	EC50 [9]: 980 nM; half-life [1]: 1.15 h; half-life [2]: > 2 h; bioavailability [3]: 32%; AUC [13]: 13.5 µM·h; Tmax [4]: 6.3 h; Cmax [14]: 900 nM; clearance [15]: 2.9 mL/min/kg; Vd [16]: 1.4 L/kg
C=C(C)[C@@H]1CC[C@]2(NCCN3CCS(=O)(=O)CC3)CC[C@]3(C)[C@H](CC[C@@H]4[C@@]5(C)CC=C(CCCCC(=O)O)C(C)(C)[C@@H]5CC[C@]43C)[C@@H]12	–	2.3	10200	–	–	–	EC50 [11]: 118 nM
C=C(C)[C@@H]1CC[C@]2(CO)CC[C@]3(C)[C@H](CC[C@@H]4[C@@]5(C)CC=C(C#CC(=O)O)C(C)(C)[C@@H]5CC[C@]43C)[C@@H]12	> 3000	252	> 10000	–	–	> 3000	–
C=C(C)[C@@H]1CC[C@]2(C(=O)O)CC[C@]3(C)[C@H](CC[C@@H]4[C@@]5(C)CC=C(C6=CC7(C6)CC(C(=O)O)(C(=O)O)C7)C(C)(C)[C@@H]5CC[C@]43C)[C@@H]12	437	28.3	18600	–	–	85.4	–
C=C(C)[C@@H]1CC[C@]2(NCCN3CCC(S(C)(=O)=O)CC3)CC[C@]3(C)[C@H](CC[C@@H]4[C@@]5(C)CC=C(c6ccc(C(=O)O)cc6)C(C)(C)[C@@H]5CC[C@]43C)[C@@H]12	–	1.9	–	–	–	–	–
C=C(C)[C@@H]1CC[C@]2(NCCN3CCS(=O)(=O)CC3)CC[C@]3(C)[C@H](CC[C@@H]4[C@@]5(C)CC=C(C6=CC[C@@H](C(=O)O)CC6)C(C)(C)[C@@H]5CC[C@]43C)[C@@H]12	3.1	0.9	12200	–	5.7	1.3	half-life [1]: 0.967 h; half-life [2]: > 2 h; bioavailability [3]: 58%; AUC [13]: 15.8 µM·h; Tmax [4]: 2.7 h; Cmax [14]: 1100 nM; clearance [15]: 4.3 mL/min/kg; Vd [16]: 2.3 L/kg
C=C(C)[C@@H]1CC[C@]2(NCCN3CCS(=O)(=O)CC3)CC[C@]3(C)[C@H](CC[C@@H]4[C@@]5(C)CC=C(CCCC(C)(C)C(=O)O)C(C)(C)[C@@H]5CC[C@]43C)[C@@H]12	–	5.3	8200	–	–	–	EC50 [11]: 29.7 nM
C=C(C)[C@@H]1CC[C@]2(NCCN3CCC(S(C)(=O)=O)CC3)CC[C@]3(C)[C@H](CC[C@@H]4[C@@]5(C)CC=C(C6=CC[C@H](C(=O)O)CC6)C(C)(C)[C@@H]5CC[C@]43C)[C@@H]12	4.2	1.4	9100	9.6	6.6	–	EC50 [9]: 878 nM
C=C(C)[C@@H]1CC[C@]2(NCCN3CCS(=O)(=O)CC3)CC[C@]3(C)[C@H](CC[C@@H]4[C@@]5(C)CC=C(C6=CC[C@H](C(=O)O)CC6)C(C)(C)[C@@H]5CC[C@]43C)[C@@H]12	4.1	1.3	4100	–	5	2	–
C=C(C)[C@@H]1CC[C@]2(NCCN3CCC(S(C)(=O)=O)CC3)CC[C@]3(C)[C@H](CC[C@@H]4[C@@]5(C)CC=C(C6=CC[C@@H](C(=O)O)CC6)C(C)(C)[C@@H]5CC[C@]43C)[C@@H]12	2.7	2.7	9000	14.7	5	–	EC50 [9]: 1800 nM
C=C(C)[C@@H]1CC[C@]2(NCCN3CCS(=O)(=O)CC3)CC[C@]3(C)[C@H](CC[C@@H]4[C@@]5(C)CC=C(C6=CCC(C(=O)O)(C(=O)O)CC6)C(C)(C)[C@@H]5CC[C@]43C)[C@@H]12	40.1	99	13200	113	–	39.2	–
C=C(C)[C@@H]1CC[C@]2(NCCN3CCS(=O)(=O)CC3)CC[C@]3(C)[C@H](CC[C@@H]4[C@@]5(C)C=CC(=C6CC7(C6)CC(C(=O)O)(C(=O)O)C7)C(C)(C)[C@@H]5CC[C@]43C)[C@@H]12	60.8	26.7	> 10000	–	–	53.1	–
C=C(C)[C@@H]1CC[C@]2(NCCN3CCS(=O)(=O)CC3)CC[C@]3(C)[C@H](CC[C@@H]4[C@@]5(C)CC=C(CC6CCC(C(=O)O)CC6)C(C)(C)[C@@H]5CC[C@]43C)[C@@H]12 (stereo partly drawn)	–	3	13500	12.4	–	–	EC50 [11]: 5.6 nM; EC50 [9]: 1850 nM
C=C(C)[C@@H]1CC[C@]2(C(=O)O)CC[C@]3(C)[C@H](CC[C@@H]4[C@@]5(C)CC=C(c6ccc(C(=O)O)cc6)C(C)(C)[C@@H]5CC[C@]43C)[C@@H]12	–	–	–	–	316	–	half-life [1]: > 2 h; half-life [2]: > 2 h; AUC at 24 h [17]: 5.7 µM·h; Tmax [4]: 4 h; clearance [15]: 1 mL/min/kg; Vd [16]: 0.1 L/kg

Source: ChEMBL document CHEMBL4706674 (Bioorg Med Chem Lett, 2021)
